Results taken from ChEMBL document CHEMBL1136894, “New antituberculotics originated from salicylanilides with promising in vitro activity against atypical mycobacterial strains” (Bioorg Med Chem, 2009).
Converted amounts (≈) assume the structure as drawn.

What was measured:
[1] = tested on: Mycobacterium tuberculosis; assay: Antimycobacterial activity against Mycobacterium tuberculosis CNCTC My 331/88 after 14 days; type: functional; details: CNCTC My 331/88, 336 h
Method in brief: (§1)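 Broth dilution in Sula semisynthetic medium, compounds added as DMSO solutions at 250, 125, 62, 32, 16, 8, 4, 2 and 1. Strains came from the Czech National Collection of Type Cultures; the M. tuberculosis inoculum was diluted 10^-3. Cultures were incubated at 37 °C, and MIC was read after 7, 14 and 21 days.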

[2] = tested on: Mycobacterium tuberculosis; assay: Antimycobacterial activity against Mycobacterium tuberculosis CNCTC My 331/88 after 21 days; type: functional; details: CNCTC My 331/88, 504 h; method in brief: as §1
Mycobacterium avium [3] = assay: Antimycobacterial activity against Mycobacterium avium CNCTC My 330/88 after 14 days; type: functional; details: CNCTC My 330/88, 336 h; method in brief: as §1
Mycobacterium avium [4] = assay: Antimycobacterial activity against Mycobacterium avium CNCTC My 330/88 after 21 days; type: functional; details: CNCTC My 330/88, 504 h; method in brief: as §1
Mycobacterium kansasii [5] = assay: Antimycobacterial activity against Mycobacterium kansasii CNCTC My 235/80 after 7 days; type: functional; details: CNCTC My 235/80, 168 h
Method in brief: (§2)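 Compounds were added as DMSO solutions to Sula semisynthetic medium at 250, 125, 62, 32, 16, 8, 4, 2 and 1 µmol/L. Two M. kansasii strains were used: CNCTC My 235/80 and clinical isolate 6509/96, each with strain dilution 10^-4. Incubation was at 37 °C, and MIC was read at 7, 14 and 21 days.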

Mycobacterium kansasii [6] = assay: Antimycobacterial activity against Mycobacterium kansasii CNCTC My 235/80 after 14 days; type: functional; details: CNCTC My 235/80, 336 h; method in brief: as §2
Mycobacterium kansasii [7] = assay: Antimycobacterial activity against Mycobacterium kansasii CNCTC My 235/80 after 21 days; type: functional; details: CNCTC My 235/80, 504 h; method in brief: as §2
Mycobacterium kansasii [8] = assay: Antimycobacterial activity against Mycobacterium kansasii isolate 6509/96 after 7 days; type: functional; details: isolate 6509/96, 168 h; method in brief: as §2
Mycobacterium kansasii [9] = assay: Antimycobacterial activity against Mycobacterium kansasii isolate 6509/96 after 14 days; type: functional; details: isolate 6509/96, 336 h; method in brief: as §2
Mycobacterium kansasii [10] = assay: Antimycobacterial activity against Mycobacterium kansasii isolate 6509/96 after 21 days; type: functional; details: isolate 6509/96, 504 h; method in brief: as §2
[11] = Lipophilicity, log K by HPLC; type: physicochemical
Method in brief: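 Capacity factors k were measured by RP-HPLC and log k was calculated from them.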

Compound | MIC [1] [µM] | MIC [2] [µM] | MIC (Mycobacterium avium [3]) [µM] | MIC (Mycobacterium avium [4]) [µM] | MIC (Mycobacterium kansasii [5]) [µM] | MIC (Mycobacterium kansasii [6]) [µM] | MIC (Mycobacterium kansasii [7]) [µM] | MIC (Mycobacterium kansasii [8]) [µM] | MIC (Mycobacterium kansasii [9]) [µM] | MIC (Mycobacterium kansasii [10]) [µM] | log K [11]
CC(C)[C@@H](NC(=O)OCc1ccccc1)C(=O)Oc1ccc(Cl)cc1C(=O)Nc1ccc(Cl)c(Cl)c1 | 2 (≈ 1.1 µg/mL) | 4 (≈ 2.2 µg/mL) | 16 (≈ 8.8 µg/mL) | 16 (≈ 8.8 µg/mL) | 4 (≈ 2.2 µg/mL) | 4 (≈ 2.2 µg/mL) | 8 (≈ 4.4 µg/mL) | 8 (≈ 4.4 µg/mL) | 8 (≈ 4.4 µg/mL) | 16 (≈ 8.8 µg/mL) | 1.1559
O=C(N[C@@H](Cc1ccccc1)C(=O)Oc1ccc(Cl)cc1C(=O)Nc1ccc(Br)cc1)OCc1ccccc1 | 4 (≈ 2.43 µg/mL) | 8 (≈ 4.86 µg/mL) | 16 (≈ 9.73 µg/mL) | 16 (≈ 9.73 µg/mL) | 4 (≈ 2.43 µg/mL) | 8 (≈ 4.86 µg/mL) | 8 (≈ 4.86 µg/mL) | 16 (≈ 9.73 µg/mL) | 16 (≈ 9.73 µg/mL) | 16 (≈ 9.73 µg/mL) | 1.1258
CC(C)[C@H](NC(=O)OCc1ccccc1)C(=O)Oc1ccc(Cl)cc1C(=O)Nc1ccc(Cl)cc1 | 4 (≈ 2.06 µg/mL) | 4 (≈ 2.06 µg/mL) | 16 (≈ 8.25 µg/mL) | 16 (≈ 8.25 µg/mL) | 8 (≈ 4.12 µg/mL) | 16 (≈ 8.25 µg/mL) | 16 (≈ 8.25 µg/mL) | 8 (≈ 4.12 µg/mL) | 8 (≈ 4.12 µg/mL) | 16 (≈ 8.25 µg/mL) | 0.9417
C[C@@H](NC(=O)OCc1ccccc1)C(=O)Oc1ccc(Cl)cc1C(=O)Nc1ccc(Cl)cc1 | 4 (≈ 1.95 µg/mL) | 4 (≈ 1.95 µg/mL) | 16 (≈ 7.8 µg/mL) | 16 (≈ 7.8 µg/mL) | 8 (≈ 3.9 µg/mL) | 16 (≈ 7.8 µg/mL) | 16 (≈ 7.8 µg/mL) | 8 (≈ 3.9 µg/mL) | 8 (≈ 3.9 µg/mL) | 16 (≈ 7.8 µg/mL) | 0.7294
CC(C)[C@H](NC(=O)OCc1ccccc1)C(=O)Oc1ccc(Cl)cc1C(=O)Nc1cccc(Cl)c1 | 4 (≈ 2.06 µg/mL) | 4 (≈ 2.06 µg/mL) | 16 (≈ 8.25 µg/mL) | 16 (≈ 8.25 µg/mL) | 8 (≈ 4.12 µg/mL) | 16 (≈ 8.25 µg/mL) | 16 (≈ 8.25 µg/mL) | 8 (≈ 4.12 µg/mL) | 16 (≈ 8.25 µg/mL) | 16 (≈ 8.25 µg/mL) | 0.8972
O=C(CNC(=O)OCc1ccccc1)Oc1ccc(Cl)cc1C(=O)Nc1ccc(Cl)c(Cl)c1 | 1 (≈ 0.508 µg/mL) | 2 (≈ 1.02 µg/mL) | 16 (≈ 8.12 µg/mL) | 32 (≈ 16.2 µg/mL) | 8 (≈ 4.06 µg/mL) | 8 (≈ 4.06 µg/mL) | 16 (≈ 8.12 µg/mL) | 8 (≈ 4.06 µg/mL) | 8 (≈ 4.06 µg/mL) | 8 (≈ 4.06 µg/mL) | 0.8639
O=C(N[C@H](Cc1ccccc1)C(=O)Oc1ccc(Cl)cc1C(=O)Nc1ccc(Cl)c(Cl)c1)OCc1ccccc1 | 2 (≈ 1.2 µg/mL) | 2 (≈ 1.2 µg/mL) | 16 (≈ 9.57 µg/mL) | 32 (≈ 19.1 µg/mL) | 4 (≈ 2.39 µg/mL) | 4 (≈ 2.39 µg/mL) | 8 (≈ 4.78 µg/mL) | 8 (≈ 4.78 µg/mL) | 8 (≈ 4.78 µg/mL) | 8 (≈ 4.78 µg/mL) | 1.303
CC(C)[C@@H](NC(=O)OCc1ccccc1)C(=O)Oc1ccc(Cl)cc1C(=O)Nc1ccc(Cl)cc1 | 4 (≈ 2.06 µg/mL) | 4 (≈ 2.06 µg/mL) | 16 (≈ 8.25 µg/mL) | 16 (≈ 8.25 µg/mL) | 8 (≈ 4.12 µg/mL) | 8 (≈ 4.12 µg/mL) | 16 (≈ 8.25 µg/mL) | 8 (≈ 4.12 µg/mL) | 8 (≈ 4.12 µg/mL) | 16 (≈ 8.25 µg/mL) | 0.9421
CC(C)[C@@H](NC(=O)OCc1ccccc1)C(=O)Oc1ccc(Cl)cc1C(=O)Nc1cccc(Cl)c1 | 8 (≈ 4.12 µg/mL) | 8 (≈ 4.12 µg/mL) | 32 (≈ 16.5 µg/mL) | 32 (≈ 16.5 µg/mL) | 8 (≈ 4.12 µg/mL) | 16 (≈ 8.25 µg/mL) | 16 (≈ 8.25 µg/mL) | 8 (≈ 4.12 µg/mL) | 16 (≈ 8.25 µg/mL) | 16 (≈ 8.25 µg/mL) | 0.8954
C[C@H](NC(=O)OCc1ccccc1)C(=O)Oc1cc(Cl)ccc1C(=O)Nc1ccc(Cl)cc1 | 4 (≈ 1.95 µg/mL) | 8 (≈ 3.9 µg/mL) | 16 (≈ 7.8 µg/mL) | 16 (≈ 7.8 µg/mL) | 4 (≈ 1.95 µg/mL) | 8 (≈ 3.9 µg/mL) | 8 (≈ 3.9 µg/mL) | 8 (≈ 3.9 µg/mL) | 8 (≈ 3.9 µg/mL) | 16 (≈ 7.8 µg/mL) | 0.6337
NNC(=O)c1ccncc1 [ISONIAZID] | 0.5 (≈ 0.0686 µg/mL) | 0.5 (≈ 0.0686 µg/mL) | > 250 | > 250 | > 250 | > 250 | > 250 | 4 (≈ 0.549 µg/mL) | 8 (≈ 1.1 µg/mL) | 8 (≈ 1.1 µg/mL) | 
